Values after ≈ are worked out from the molar mass of the structure shown. Active and inactive are the calls of the source. No cut-off for these calls is given here.
Experiments:
Moraxella catarrhalis = assay: Antibacterial activity against Moraxella catarrhalis by microbroth technology; type: functional
How it was run: (§1)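 MIC determined by broth microdilution, reported in µg/mL.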

[1] = target: T1, Amine oxidase [flavin-containing] A (Homo sapiens, UniProt P21397); assay: Inhibition of human recombinant MAOA
T1 sequence (P21397 whole entry): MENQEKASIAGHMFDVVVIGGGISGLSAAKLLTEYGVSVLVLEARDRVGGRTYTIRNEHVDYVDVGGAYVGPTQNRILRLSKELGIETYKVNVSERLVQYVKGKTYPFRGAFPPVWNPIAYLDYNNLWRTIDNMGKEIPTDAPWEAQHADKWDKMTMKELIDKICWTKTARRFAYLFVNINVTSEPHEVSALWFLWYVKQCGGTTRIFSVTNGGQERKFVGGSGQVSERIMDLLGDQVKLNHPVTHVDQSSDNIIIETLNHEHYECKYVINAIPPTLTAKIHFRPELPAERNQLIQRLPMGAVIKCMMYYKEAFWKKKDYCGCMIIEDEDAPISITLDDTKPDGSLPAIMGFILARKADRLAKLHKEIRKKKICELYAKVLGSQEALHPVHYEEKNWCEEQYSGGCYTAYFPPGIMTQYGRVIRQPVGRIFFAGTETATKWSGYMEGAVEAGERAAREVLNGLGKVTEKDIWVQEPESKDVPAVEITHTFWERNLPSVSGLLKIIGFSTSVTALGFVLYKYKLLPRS

Enterococcus faecalis = assay: Antibacterial activity against vancomycin-resistant Enterococcus faecalis MGH2 EF1 by microbroth technology; type: functional
How it was run: (§2)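 Drug-resistant panel strains (levofloxacin/oxacillin-resistant S. aureus, levofloxacin/penicillin-resistant S. pneumoniae, vancomycin-resistant E. faecalis and E. faecium). Broth microdilution MIC in µg/mL; value reported as MIC90 across the strains of each resistant group.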

Enterococcus faecium = assay: Antibacterial activity against vancomycin-resistant Enterococcus faecium by micro-broth technology; type: functional; how it was run: as §2
Streptococcus pneumoniae [2] = assay: Antibacterial activity against levofloxacin-penicillin-resistant Streptococcus pneumoniae SV1 SP3 by microbroth technology; type: functional; how it was run: as §2
Staphylococcus aureus [3] = assay: Antibacterial activity against levofloxacin-oxacillin-resistant Staphylococcus aureus UC76 SA1 by micro-broth technology; type: functional; how it was run: as §2
Haemophilus influenzae = assay: Antibacterial activity against Haemophilus influenzae by micro-broth technology; type: functional; how it was run: as §1
Escherichia coli = assay: Inhibition of protein synthesis in Escherichia coli by cell-free transcription-translation assay; type: functional
How it was run: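 E. coli cell-free coupled transcription/translation run in microtiter format with a luciferase reporter; luminescence was the read-out for protein synthesis.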

[4] = Volume of distribution at steady state in dog at 4 mg/kg, iv; type: ADME, organism-based, Canis lupus familiaris; design: dose 4 mg/kg, route intravenous; settings: in vivo, read-out: Vdss
[5] = Half life in dog at 20 mg/kg, po; type: ADME, organism-based, Canis lupus familiaris; design: dose 20 mg/kg, route oral; settings: in vivo
[6] = Half life in mouse at 20 mg/kg, po; type: ADME, organism-based; design: dose 20 mg/kg, route oral; settings: in vivo
Enterococcus = assay: Bacteriostatic activity against Enterococcus after 48 hrs by time kill study; type: functional, organism-based
Canis familiaris [7] = assay: Bioavailability in dog at 20 mg/kg, po; type: ADME, organism-based, Canis lupus familiaris; settings: in vivo
Staphylococcus = assay: Bacteriostatic activity against Staphylococcus after 48 hrs by time kill study; type: functional, organism-based
Rattus norvegicus [8] = assay: Bioavailability in Sprague-Dawley rat at 20 mg/kg, po; type: ADME, organism-based; settings: in vivo
[9] = AUC (0 to 24 hrs) in Sprague-Dawley rat plasma at 200 mg/kg/day, po after 14 days; type: ADME, organism-based; design: dose 200 mg/kg/day, time < 24 hr, route oral
How it was run: (§3)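 Female Sprague-Dawley rats received vehicle or drug by oral gavage daily for 14 days, at doses of 40-1000 (mg/kg)/day across the studies. End points were moribundity or lethality, hematology (RBC, hemoglobin, hematocrit, reticulocytes), bone marrow M:E ratio and plasma AUC(0-24).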

[10] = Volume of distribution at steady state in Sprague-Dawley rat at 10 mg/kg, iv; type: ADME, organism-based; design: dose 10 mg/kg, route intravenous; settings: in vivo, read-out: Vdss
[11] = Cmax in mouse at 20 mg/kg, po; type: ADME, organism-based; design: dose 20 mg/kg, route oral; settings: in vivo
[12] = AUC in mouse at 20 mg/kg, po; type: ADME, organism-based; design: dose 20 mg/kg, route oral; settings: plasma
Rattus norvegicus [13] = assay: Effect on hematology in Sprague-Dawley rat assessed as decrease in reticulocytes at 600 mg/kg/day, po after 14 days; type: ADME, organism-based; design: route oral; scale not given: the % may be the effect or the level left; settings: in vivo, 336 h; how it was run: as §3
Streptococcus pyogenes = assay: Antibacterial activity against Streptococcus pyogenes C203 by micro-broth technology; type: functional
[14] = Half life in Sprague-Dawley rat at 20 mg/kg, po; type: ADME, organism-based; design: dose 20 mg/kg, route oral; settings: in vivo
Rattus norvegicus [15] = assay: Effect on hematology in Sprague-Dawley rat assessed as increase in red blood cells at 600 mg/kg/day, po after 14 days; type: ADME, organism-based; design: route oral; settings: in vivo, 336 h; how it was run: as §3
Cytochrome P450 2D6 = Cytochrome P450 2D6 (Homo sapiens, UniProt P10635); assay: Inhibition of human liver microsome CYP2D6; type: ADME, microsomes
How it was run: (§4)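 Done in duplicate with 0.03-0.2 mg/mL human liver microsomes, 1 mM NADPH and 50 mM potassium phosphate, pH 7.4. Probe substrates: 30 µM phenacetin (1A2), 7.5 µM diclofenac (2C9), 50 µM […], 10 µM dextromethorphan (2D6), and 50 µM phenacetin, 50 µM midazolam or 1.5 µM felodipine (3A4). Drug was tested at 0-1000 µM. Reactions were quenched with ice-cold acetonitrile after 7-30 min and analysed by LC/MS.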

Rattus norvegicus [16] = assay: Toxicity in Sprague-Dawley rat at 600 mg/kg/day, po after 14 days; type: organism-based; design: route oral; settings: in vivo, 336 h; how it was run: as §3
Cytochrome P450 2C9 = Cytochrome P450 2C9 (Homo sapiens, UniProt P11712); assay: Inhibition of human liver microsome CYP2C9; type: ADME, microsomes; how it was run: as §4
Cytochrome P450 2C19 = Cytochrome P450 2C19 (Homo sapiens, UniProt P33261); assay: Inhibition of human liver microsome CYP2C19; type: ADME, microsomes; how it was run: as §4
Staphylococcus aureus [17] = assay: Antibacterial activity against methicillin-resistant Staphylococcus aureus SA1417 by micro-broth technology; type: functional
Rattus norvegicus [18] = assay: Effect on hematology in Sprague-Dawley rat assessed as increase in hematocrit at 600 mg/kg/day, po after 14 days; type: ADME, organism-based; design: route oral; settings: in vivo, 336 h; how it was run: as §3
Streptococcus pneumoniae [19] = assay: Bactericidal activity against Streptococcus pneumoniae after 48 hrs by time kill study; type: functional, organism-based
How it was run: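 Time-kill study: bacteria exposed continuously to drug at 2-16× the MIC and sampled over 48 h to assess eradication.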

Staphylococcus aureus [20] = assay: Antibacterial activity against methicillin-resistant Staphylococcus aureus SA1417 in po dosed CD1 mouse systemic infection model assessed as mortality after 7 days; type: functional
[21] = Cmax in Sprague-Dawley rat at 20 mg/kg, po; type: ADME, organism-based; design: dose 20 mg/kg, route oral; settings: in vivo
Staphylococcus aureus [22] = assay: Antibacterial activity against Staphylococcus aureus UC76 in po dosed CD1 mouse systemic infection model assessed as mortality after 7 days; type: functional
Rattus norvegicus [23] = assay: Effect on hematology in Sprague-Dawley rat assessed as increase in hemoglobin at 600 mg/kg/day, po after 14 days; type: ADME, organism-based; design: route oral; settings: in vivo, 336 h; how it was run: as §3
Rattus norvegicus [24] = assay: Increase in bone marrow myeloid/erythroid ratio in Sprague-Dawley rat at 600 mg/kg/day, po after 14 days; type: ADME, organism-based; design: route oral; settings: in vivo, 336 h
Cytochrome P450 3A4 = Cytochrome P450 3A4 (Homo sapiens, UniProt P08684); assay: Inhibition of human liver microsome CYP3A4; type: ADME, microsomes; how it was run: as §4
[25] = Cmax in dog at 20 mg/kg, po; type: ADME, organism-based, Canis lupus familiaris; design: dose 20 mg/kg, route oral; settings: in vivo
Canis familiaris [26] = assay: AUC in dog at 20 mg/kg, po; type: ADME, organism-based, Canis lupus familiaris, Plasma; design: dose 20 mg/kg, route oral; settings: in vivo
Staphylococcus aureus [27] = assay: Antibacterial activity against […] in po dosed CD1 mouse systemic infection model assessed as mortality after 7 days; type: functional
[28] = Clearance in mouse at 4 mg/kg, iv; type: ADME, organism-based; design: dose 4 mg/kg, route intravenous; settings: in vivo
Cytochrome P450 1A2 = target: T2, Cytochrome P450 1A2 (Homo sapiens, UniProt P05177); assay: Inhibition of human liver microsome CYP1A2; type: ADME, microsomes; how it was run: as §4
T2 sequence (P05177 whole entry): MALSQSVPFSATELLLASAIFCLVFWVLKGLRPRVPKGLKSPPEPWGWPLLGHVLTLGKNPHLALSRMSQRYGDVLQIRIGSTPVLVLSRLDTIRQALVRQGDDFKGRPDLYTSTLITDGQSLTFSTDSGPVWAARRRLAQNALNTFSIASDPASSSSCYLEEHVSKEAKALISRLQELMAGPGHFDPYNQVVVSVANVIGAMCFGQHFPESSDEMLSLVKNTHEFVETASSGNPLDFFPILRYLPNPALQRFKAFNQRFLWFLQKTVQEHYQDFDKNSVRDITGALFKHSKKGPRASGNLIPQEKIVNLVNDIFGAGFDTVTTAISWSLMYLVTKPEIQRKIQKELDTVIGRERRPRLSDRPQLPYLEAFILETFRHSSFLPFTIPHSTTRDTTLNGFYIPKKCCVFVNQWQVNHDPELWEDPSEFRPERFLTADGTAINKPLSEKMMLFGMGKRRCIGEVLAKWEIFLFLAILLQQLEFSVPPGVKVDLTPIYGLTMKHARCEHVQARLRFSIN

[29] = Volume of distribution at steady state in mouse at 4 mg/kg, iv; type: ADME, organism-based; design: dose 4 mg/kg, route intravenous; settings: in vivo, read-out: Vdss
Rattus norvegicus [30] = assay: AUC in Sprague-Dawley rat at 20 mg/kg, po; type: ADME, organism-based, Plasma; design: dose 20 mg/kg, route oral; settings: in vivo
[31] = AUC (0 to 24 hrs) in Sprague-Dawley rat plasma at 600 mg/kg/day, po after 14 days; type: ADME, organism-based; design: dose 600 mg/kg/day, time < 24 hr, route oral; how it was run: as §3

Cytochrome P450 3A4, sequence (P08684 whole entry): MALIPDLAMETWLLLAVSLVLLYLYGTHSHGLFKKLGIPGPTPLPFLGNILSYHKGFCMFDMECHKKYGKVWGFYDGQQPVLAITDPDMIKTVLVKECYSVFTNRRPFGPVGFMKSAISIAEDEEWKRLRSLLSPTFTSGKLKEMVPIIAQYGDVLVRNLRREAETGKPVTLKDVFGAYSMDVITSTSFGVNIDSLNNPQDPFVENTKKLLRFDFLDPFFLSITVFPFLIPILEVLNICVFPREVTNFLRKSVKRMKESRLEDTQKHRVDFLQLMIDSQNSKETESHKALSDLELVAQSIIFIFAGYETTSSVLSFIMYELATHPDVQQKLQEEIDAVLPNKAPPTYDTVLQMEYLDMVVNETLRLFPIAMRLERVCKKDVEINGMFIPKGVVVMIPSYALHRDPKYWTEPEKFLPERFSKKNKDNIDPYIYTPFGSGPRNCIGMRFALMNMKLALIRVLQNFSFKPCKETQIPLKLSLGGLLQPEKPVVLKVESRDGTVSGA
Cytochrome P450 2C19, sequence (P33261 whole entry): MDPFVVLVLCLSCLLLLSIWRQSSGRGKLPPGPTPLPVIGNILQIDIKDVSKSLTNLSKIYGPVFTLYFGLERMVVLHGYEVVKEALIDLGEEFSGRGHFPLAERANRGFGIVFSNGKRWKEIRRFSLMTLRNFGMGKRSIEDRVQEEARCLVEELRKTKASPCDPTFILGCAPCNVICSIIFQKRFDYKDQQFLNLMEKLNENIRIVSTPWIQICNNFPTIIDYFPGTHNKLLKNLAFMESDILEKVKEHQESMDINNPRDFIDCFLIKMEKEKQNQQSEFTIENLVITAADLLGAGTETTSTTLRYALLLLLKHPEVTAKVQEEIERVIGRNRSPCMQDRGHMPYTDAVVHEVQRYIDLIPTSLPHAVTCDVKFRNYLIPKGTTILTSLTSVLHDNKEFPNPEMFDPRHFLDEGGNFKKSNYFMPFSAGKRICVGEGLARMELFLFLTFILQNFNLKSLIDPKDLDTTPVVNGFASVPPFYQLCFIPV
Cytochrome P450 2C9, sequence (P11712 whole entry): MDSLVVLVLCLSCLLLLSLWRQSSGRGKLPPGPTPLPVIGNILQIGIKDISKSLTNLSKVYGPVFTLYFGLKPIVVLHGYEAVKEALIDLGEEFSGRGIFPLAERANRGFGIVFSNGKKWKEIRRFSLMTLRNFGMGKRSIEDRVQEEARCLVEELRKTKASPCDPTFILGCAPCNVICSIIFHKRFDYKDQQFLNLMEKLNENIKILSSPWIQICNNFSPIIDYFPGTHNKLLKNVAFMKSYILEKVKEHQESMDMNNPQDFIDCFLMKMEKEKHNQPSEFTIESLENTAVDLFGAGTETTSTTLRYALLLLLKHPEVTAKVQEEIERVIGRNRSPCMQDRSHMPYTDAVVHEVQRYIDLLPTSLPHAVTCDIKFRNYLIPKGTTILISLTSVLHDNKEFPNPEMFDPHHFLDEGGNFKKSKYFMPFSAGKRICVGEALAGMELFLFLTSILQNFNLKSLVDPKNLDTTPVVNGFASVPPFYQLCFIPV
Cytochrome P450 2D6, sequence (P10635 whole entry): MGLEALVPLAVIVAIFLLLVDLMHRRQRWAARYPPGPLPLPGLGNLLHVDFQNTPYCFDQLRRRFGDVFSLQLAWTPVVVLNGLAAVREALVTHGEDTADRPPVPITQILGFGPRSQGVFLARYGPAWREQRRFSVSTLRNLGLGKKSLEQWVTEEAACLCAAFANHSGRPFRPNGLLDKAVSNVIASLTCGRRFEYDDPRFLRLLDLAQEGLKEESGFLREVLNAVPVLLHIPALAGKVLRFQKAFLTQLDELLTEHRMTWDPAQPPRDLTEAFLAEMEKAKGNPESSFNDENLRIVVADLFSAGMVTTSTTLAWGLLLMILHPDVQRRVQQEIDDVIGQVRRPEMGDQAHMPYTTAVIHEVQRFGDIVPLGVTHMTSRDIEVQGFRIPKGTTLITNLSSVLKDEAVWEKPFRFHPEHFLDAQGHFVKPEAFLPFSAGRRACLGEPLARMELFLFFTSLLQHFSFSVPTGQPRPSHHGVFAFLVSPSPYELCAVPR

Work on `NC(=O)[C@H]1CN(c2ccc(C3CCOCC3)c(F)c2)C(=O)O1` yielded an MIC (Moraxella catarrhalis) of over 8 µg/mL, an IC50 [1] of 58 µM and an MIC (Enterococcus faecalis) of 4 µg/mL (≈ 13 µM). The MIC (Enterococcus faecium) was 8 µg/mL (≈ 25.9 µM), the MIC (Streptococcus pneumoniae [2]) was 2 µg/mL (≈ 6.49 µM) and the MIC (Staphylococcus aureus [3]) was 4 µg/mL (≈ 13 µM). For the same compound, the MIC (Haemophilus influenzae) was over 8 µg/mL and the IC50 (Escherichia coli) was 6.1 µM.
`NC(=O)[C@H]1CN(c2ccc([C@H]3CC[S@+]([O-])CC3)c(F)c2)C(=O)O1` gave a Vd [4] of 0.7 L/kg, a half-life [5] of 6.2 h and a half-life [6] of 1.5 h. The Activity (Enterococcus) was “Active”, the MIC (Moraxella catarrhalis) was over 8 µg/mL and the F (Canis familiaris [7]) was 64%. For the same compound, the Activity (Staphylococcus) was “Active”, the F (Rattus norvegicus [8]) was 83% and the AUC at 24 h [9] was 223 µg·h/mL. It also gave a Vd [10] of 6.2 L/kg, a Cmax [11] of 12300 ng/mL and an AUC [12] of 48.3 µg·h/mL. It also gave an Activity (Rattus norvegicus [13]) of 62%, an MIC (Streptococcus pyogenes) of 4 µg/mL (≈ 11.8 µM) and a half-life [14] of 5.8 h. The IC50 [1] was 546 µM, the MIC90 (Enterococcus faecalis) was 4 µg/mL (≈ 11.8 µM) and the Activity (Rattus norvegicus [15]) was 8%. For the same compound, the IC50 (Cytochrome P450 2D6) was over 900 µM, the Activity (Rattus norvegicus [16]) was “Toxic” and the MIC90 (Enterococcus faecium) was 4 µg/mL (≈ 11.8 µM). For the same compound, the IC50 (Cytochrome P450 2C9) was over 900 µM, the IC50 (Cytochrome P450 2C19) was over 900 µM and the MIC (Staphylococcus aureus [17]) was 4 µg/mL (≈ 11.8 µM). The Activity (Rattus norvegicus [18]) was 8%, the Activity (Streptococcus pneumoniae [19]) was “Active” and the PD50 (Staphylococcus aureus [20]) was 1.7 mg/kg. For the same compound, the Cmax [21] was 15900 ng/mL, the PD50 (Staphylococcus aureus [22]) was 1.25 mg/kg and the Activity (Rattus norvegicus [23]) was 8%. The Ratio (Rattus norvegicus [24]) was 4.5, the IC50 (Cytochrome P450 3A4) was over 900 µM and the Cmax [25] was 17900 ng/mL. The AUC (Canis familiaris [26]) was 76.2 µg·h/mL, the PD50 (Staphylococcus aureus [27]) was under 5 mg/kg and the MIC90 (Streptococcus pneumoniae [2]) was 2 µg/mL (≈ 5.88 µM). It also gave a clearance [28] of 25.2 mL/min/kg, an IC50 (Cytochrome P450 1A2) of over 900 µM and a Vd [29] of 3.3 L/kg. For the same compound, the MIC90 (Staphylococcus aureus [3]) was 2 µg/mL (≈ 5.88 µM), the MIC (Haemophilus influenzae) was over 8 µg/mL and the AUC (Rattus norvegicus [30]) was 109 µg·h/mL. The IC50 (Escherichia coli) was 3.4 µM and the AUC at 24 h [31] was 619 µg·h/mL.
